Hits are enriched below; roughly 3.1% of the tested compounds scored in any of these assays.
SENP8 block-1: SENP8 (human) protease inhibition; Q96LD8; recombinant SENP8, Nedd8 substrate fluorescence; inhibition, % at 20 µM; 0.64% of 360,000 active; AID 602440; in the data active = inhibition mostly above about 40%, no sharp cut-off; inactive = mostly below about 27%
UBC13 inh: blocks human UBC13 polyubiquitin chain formation | TR-FRET | inhibition, % at 20 µM | 0.47% of 330,000 active | AID 485273; in the data active = inhibition above about 45%, passing the limit was not always enough; inconclusive = no clear call, values can overlap the other calls
Target sequence (P61088 whole entry, looked up): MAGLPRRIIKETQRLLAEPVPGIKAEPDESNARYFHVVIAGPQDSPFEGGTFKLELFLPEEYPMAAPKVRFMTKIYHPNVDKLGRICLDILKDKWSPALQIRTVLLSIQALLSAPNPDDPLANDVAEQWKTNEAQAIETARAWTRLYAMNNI
SENP6 block: blocks the human protease SENP6; Q9GZR1; Recombinant SENP6 catalytic domain, aminoluciferin luminescence; inhibition, % at 10 µM; 1.8% of 330,000 active;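 active = inhibition above about 50% at the single tested dose, limit read from the data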;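 also: plate controls were DMSO wells with enzyme for no effect and DMSO wells lacking enzyme for full effect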
SENP7 inh: blocks the human protease SENP7; 1.5% of 330,000 active; recombinant SENP7, Z-RLRGG-aminoluciferin luminescence, 40 min; inhibition, % at 5 µM; Q9BQF6; AID 434973;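 active = inhibition above about 50% at the single test dose, limit read from the data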;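 also: plate controls were DMSO with enzyme for no effect and no enzyme buffer wells for full effect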
Target sequence (Q9BQF6 706-1050 limits assumed): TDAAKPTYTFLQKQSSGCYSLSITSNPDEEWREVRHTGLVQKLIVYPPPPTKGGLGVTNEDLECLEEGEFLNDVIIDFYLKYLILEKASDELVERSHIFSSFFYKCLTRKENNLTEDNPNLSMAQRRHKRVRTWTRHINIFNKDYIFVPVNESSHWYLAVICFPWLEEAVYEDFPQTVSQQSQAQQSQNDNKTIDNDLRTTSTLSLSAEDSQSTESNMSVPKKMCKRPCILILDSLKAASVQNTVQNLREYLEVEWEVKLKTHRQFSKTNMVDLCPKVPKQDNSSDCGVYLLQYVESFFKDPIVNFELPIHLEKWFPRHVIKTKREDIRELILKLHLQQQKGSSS
SENP8 block-2: blocks the human protease SENP8; Q96LD8; purified SENP8, Z-RLRGG-aminoluciferin cleavage, luminescence; inhibition, % at 10 µM; 1.2% of 330,000 active; AID 2540; in the data active = inhibition above about 50%
Apaf-1 inh: human Apaf-1 inhibition | reconstituted apoptosome caspase-3 activity, DEVD-Rh110 fluorescence | 0.71% of 330,000 active | inhibition, % at 20 µM | O14727; active = inhibition of at least 40% at 20 µM;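 also: plate controls were DMSO wells for no effect and DEVD-CHO caspase inhibitor wells for full effect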
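System: Apoptosome proteins | Medium: Hepes pH 7.5 with detergent and BSA | Also added: Cytochrome c trigger plus (Z-DEVD)2-Rh110 caspase-3 substrate | Incubation: 30 min compound preincubation, 50 min activation, room temperature | Detection: Rhodamine 110 fluorescence at Ex 480/Em 540 nm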
SENP8 confirm: human SENP8 inhibition, confirmed | shares compounds with SENP7 inh | Recombinant SENP8, Z-RLRGG-aminoluciferin luminescence, 60 min | inhibition, % at 12.5 µM | 40% of 6,200 active | AID 488912;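 active = mean inhibition across replicates above about 50%, limit read from the data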
SENP6 conf: human SENP6 inhibition, confirmed; inhibition, % at 12.5 µM; shares compounds with SENP7 inh; 58% of 6,200 active; recombinant SENP6, Z-RLRGG-aminoluciferin luminescence; AID 488915
SENP7 confirm: confirmation of human SENP7 protease inhibitors. inhibition, % at 12.5 µM. 69% of 6,200 active. shares compounds with SENP7 inh. recombinant SENP7, Z-RLRGG-aminoluciferin luminescence, 40 min. AID 488917
Casp3 select: inhibits human caspase-3 in SENP selectivity test. 60% of 6,200 active. inhibition, % at 12.5 µM. purified caspase-3, Z-DEVD-aminoluciferin luminescence, 60 min. shares compounds with SENP7 inh;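 active = mean inhibition above about 50%, limit read from the data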;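 also: plate controls were enzyme with DMSO for no effect and wells without caspase-3 for full effect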
Luc interf: interferes with luciferase luminescence in SENP counter-screen | AID 488919 | inhibition, % at 12.5 µM | Pre-incubated SENP8/Z-RLRGG-aminoluciferin, luciferase luminescence interference | 39% of 6,200 active | shares compounds with SENP7 inh;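 active = mean inhibition above about 50% when retested at one dose, limit read from the data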;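 also: plate controls were DMSO wells with completed reaction for no effect and substrate without enzyme for full effect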
Numbers without * were called inactive.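 The calls were made as follows, unless noted: active = mean inhibition above about 50% in the one-dose retest (limit read from the data); inactive = the rest.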

Cc1ccc2c(c1)Sc1c(ccc3ccccc13)N2 was read as SENP8 block-1 -76.2, UBC13 inh 18.0, SENP6 block 79.9*, SENP7 inh 11.3, SENP8 block-2 56.3*, Apaf-1 inh -17.2, SENP8 confirm 1.9, SENP6 conf 18.2, SENP7 confirm 3.7, Casp3 select 29.6 and Luc interf 11.5.
CC(C)(C)c1ccc(C(=O)NCCOc2ccccc2)cc1 was read as SENP8 block-1 5.1, UBC13 inh -2.5, SENP6 block 56.5*, SENP7 inh 54.1*, SENP8 block-2 37.9, Apaf-1 inh 4.9, SENP8 confirm -5.2, SENP6 conf 35.7, SENP7 confirm 79.8* and Luc interf -0.8.
CS(=O)(=O)c1ccc2nc(NC(=O)c3ccccc3)sc2c1 was read as SENP8 block-1 -42.1, UBC13 inh 5.7, SENP6 block 88.4*, SENP7 inh 88.0*, SENP8 block-2 78.4*, Apaf-1 inh 5.3, SENP8 confirm 13.6, SENP6 conf 80.5*, SENP7 confirm 94.2*, Casp3 select 87.8* and Luc interf 24.4.
`Cc1ccc(C(=O)Nc2ccc3c(c2)CCC3)cc1` gave SENP8 block-1 9.7, UBC13 inh -5.3, SENP6 block 87.9*, SENP7 inh 90.6*, SENP8 block-2 81.3*, Apaf-1 inh 4.2, SENP8 confirm 88.5*, SENP6 conf 89.1*, SENP7 confirm 98.4*, Casp3 select 87.4* and Luc interf 86.4*.
For C#CCOCCOCCOCCNc1nc(N2CCN(C(=O)C(Cc3cc4ccccc4[nH]3)n3cc(C(N)Cc4ccc(O)cc4)nn3)CC2)nc(N2CCN(C(=O)C(CCC(=O)O)n3cc(C(N)C(C)CC)nn3)CC2)n1 (stereo not drawn) the results were SENP8 block-1 -44.3, UBC13 inh 9.6, SENP6 block 10.5, SENP7 inh -9.5, SENP8 block-2 -6.7 and Apaf-1 inh 11.0.
`Cc1onc(-c2ccccc2Cl)c1C(=O)Nc1nc2ccc(S(C)(=O)=O)cc2s1` gave SENP8 block-1 -338.6, UBC13 inh -12.1, SENP6 block -8.1, SENP7 inh -12.1, SENP8 block-2 -0.8 and Apaf-1 inh 13.4.
`CC1CCN(c2ccc(-c3cccc(NC(=O)c4ccco4)c3)nn2)CC1` gave SENP8 block-1 -17.1, UBC13 inh -5.5, SENP6 block 79.4*, SENP7 inh 73.6*, SENP8 block-2 59.3*, Apaf-1 inh 19.7, SENP8 confirm 66.4*, SENP6 conf 69.4*, SENP7 confirm 88.0*, Casp3 select 66.3* and Luc interf 38.4.
Brc1ccc(-c2ncc(-c3ccccc3)cn2)cc1 was read as SENP8 block-1 17.8, UBC13 inh -0.2, SENP6 block 6.8, SENP7 inh 74.1*, SENP8 block-2 19.8, Apaf-1 inh -3.2, SENP8 confirm 10.8, SENP6 conf 11.5, SENP7 confirm -5.5, Casp3 select -2.6 and Luc interf -2.2.
Screening Cc1cccc(C(=O)O/N=C2\CCSc3ccc(C)cc32)c1 returned SENP8 block-1 -36.8, UBC13 inh -4.8, SENP6 block 13.1, SENP7 inh 0.7, SENP8 block-2 0.1 and Apaf-1 inh 14.7.
For COc1cccc(NC(=O)c2ccc3nc(C)sc3c2)c1 the results were SENP8 block-1 15.9, UBC13 inh -0.1, SENP6 block 90.6*, SENP7 inh 88.9*, SENP8 block-2 72.5*, Apaf-1 inh -4.7, SENP8 confirm 80.3*, SENP6 conf 80.6*, SENP7 confirm 95.1*, Casp3 select 87.1* and Luc interf 84.2*.
C#CCOCCOCCOCCNc1nc(N2CCN(C(=O)CCCCCCCCCCNC(=O)[C@@H]([C@H](C)O)n3cc(C)nn3)CC2)nc(N2CCN(C(=O)CCCCCCCCCCNC(=O)[C@@H]([C@H](C)O)n3cc(C)nn3)CC2)n1 was read as SENP8 block-1 7.7, UBC13 inh 21.9, SENP6 block -1.3, SENP7 inh 2.5, SENP8 block-2 -7.8 and Apaf-1 inh 30.2.
Screening Cc1cc2nc(-c3ccc(C#N)cc3)c(Cc3ccsc3)n2c(C)c1Br returned SENP8 block-1 -28.7.

Bioassay records (PubChem)
